This is an account of results in ChEMBL document CHEMBL1147432, “Rational design of azepane-glycoside antibiotics targeting the bacterial ribosome” (Bioorg Med Chem Lett, 2004).

Usually MIC stands for the least concentration at which growth counts as inhibited. High values mean a need for much substance, low ones inhibition by little substance. Usually IC50 stands for the concentration that gives 50% inhibition. Read a high IC50 as lower potency. The term CC50 denotes the concentration at which the toxic effect on the cells reaches its halfway point. Lower therefore signals harm at low concentration.

Values after ≈ are worked out from the molar mass of the structure shown.

In experiment [1] the test system is Staphylococcus aureus. The experiment can be described thus: Antibacterial activity against Staphylococcus aureus (ATCC-25923). Type of experiment: functional.
Experiment [2] relates to Staphylococcus aureus. Description: Compound was tested for bacterial translation inhibition (in vitro) using transcription-translation assay. Type of experiment: functional. A digest of the protocol: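 Coupled in vitro transcription–translation assay; IC50 from dose–response curves averaged over six independent experiments, error bars ±1σ.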
Experiment [3] deals with Escherichia coli. The experiment can be described thus: Antibacterial activity against Escherichia coli (Strain ATCC 25922). Type of experiment: functional.
The target in experiment [4] is Nucleic Acid. The experiment can be described thus: Compound was tested for binding to the bacterial decoding-site RNA target using an RNA fluorescence assay. In kind it is nucleic-acid assay. A digest of the protocol: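 Fluorescence assay on a model decoding-site oligonucleotide, reporting ligand-induced flipping out of adenines A1492 and A1493; binding curve averaged from two titrations and fitted to a single-site model to give IC50.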

Experiment [5] can be described thus: Cytotoxic concentration against proliferation of eukaryotic cells. Type of experiment: functional.

Regarding `NC[C@H]1O[C@H](O[C@@H]2C[C@@H](CO)NCC[C@H]2N)[C@H](N)[C@@H](O)[C@@H]1O`, the MIC in experiment [1] and in experiment [3] was more than 64 µg/mL in each case. Further, the IC50 in experiment [2] came out at 180 µM; in experiment [4], 80 µM.
In the case of `NC[C@H]1O[C@H](O[C@H]2C[C@H](CO)NCC[C@@H]2N)[C@H](N)[C@@H](OCc2ccccc2)[C@@H]1OCc1ccccc1`, the minimal inhibitory concentration (MIC) in experiment [1] and in experiment [3] was more than 64 µg/mL throughout. Besides, the values for the IC50 in experiment [2] and in experiment [4] were more than 1000 µM and more than 250 µM, respectively.
Regarding `NC[C@H]1O[C@H](O[C@H]2C[C@H](CO)NCC[C@@H]2N)[C@H](N)[C@@H](O)[C@@H]1O`, the MIC in experiment [1] was 64 µg/mL (≈ 200 µM); in experiment [3], more than 64 µg/mL. The 50% cytotoxic concentration (CC50) in experiment [5] was more than 320 µM. In addition, the half-maximal inhibitory concentration (IC50) in experiment [2] is 5.7 µM; in experiment [4], 11 µM.
`NC[C@H]1O[C@H](O[C@H]2CCN[C@@H](CO)C[C@@H]2N)[C@H](N)[C@@H](O)[C@@H]1O`: the MIC in experiment [1] and in experiment [3] was more than 64 µg/mL in each case. The 50% inhibitory concentration (IC50) in experiment [2] is 370 µM; in experiment [4], more than 250 µM.
As for `NC[C@H]1O[C@H](O[C@H]2C[C@H](CCl)NCC[C@@H]2N)[C@H](N)[C@@H](O)[C@@H]1O`, the MIC in experiment [1] and in experiment [3] was more than 64 µg/mL each time. Further, the IC50 was 82 µM in experiment [2] and more than 250 µM in experiment [4].
Regarding `NC[C@H]1O[C@H](O[C@@H]2C[C@H](CO)NCC[C@H]2N)[C@H](N)[C@@H](O)[C@@H]1O`, the minimum inhibitory concentration (MIC) in experiment [1] is 32 µg/mL (≈ 99.9 µM); in experiment [3], more than 64 µg/mL. The same compound returned a half-maximal cytotoxic concentration (CC50) in experiment [5] of more than 320 µM. Further, the figures for the IC50 in experiment [2] and in experiment [4] were 6.4 µM and 12 µM, respectively.
For `NC[C@H]1O[C@H](O[C@H]2CCN[C@H](CO)C[C@@H]2N)[C@H](N)[C@@H](O)[C@@H]1O`, the MIC in experiment [1] and in experiment [3] was more than 64 µg/mL each time. For the same compound, the 50% inhibitory concentration (IC50) is 39 µM in experiment [2] and more than 250 µM in experiment [4].
With `NC[C@H]1C[C@H](O[C@H]2O[C@H](CN)[C@@H](O)[C@H](O)[C@H]2N)[C@@H](N)CCN1`, the MIC in experiment [1] and in experiment [3] was more than 64 µg/mL in each case. For the same compound, the half-inhibitory concentration (IC50) in experiment [2] was 170 µM; in experiment [4], more than 250 µM.
As for `N[C@H]1[C@@H](O[C@H]2C[C@H](CO)NCC[C@@H]2N)O[C@H](CO)[C@@H](O)[C@@H]1O`, the MIC in experiment [1] and in experiment [3] was more than 64 µg/mL each time. For the same compound, the half-inhibitory concentration (IC50) in experiment [2] is 110 µM; in experiment [4], more than 250 µM.
Turning to `NC[C@H]1O[C@H](O[C@@H]2CCN[C@H](CO)C[C@H]2N)[C@H](N)[C@@H](O)[C@@H]1O`, the minimal inhibitory concentration (MIC) in experiment [1] and in experiment [3] was more than 64 µg/mL in each case. Further, the results for the half-maximal inhibitory concentration (IC50) in experiment [2] and in experiment [4] were 47 µM and more than 250 µM, respectively.
In the case of `NC[C@H]1O[C@H](O[C@H]2C[C@@H]3COC(=O)N3CC[C@@H]2N)[C@H](N)[C@@H](O)[C@@H]1O`, the minimum inhibitory concentration (MIC) in experiment [1] and in experiment [3] was more than 64 µg/mL throughout. Further, the IC50 was more than 1000 µM in experiment [2] and more than 250 µM in experiment [4].
Regarding `NC[C@H]1O[C@H](O[C@@H]2CCN[C@@H](CO)C[C@H]2N)[C@H](N)[C@@H](O)[C@@H]1O`, the MIC in experiment [1] and in experiment [3] was more than 64 µg/mL throughout. Moreover, the 50% inhibitory concentration (IC50) in experiment [2] was 230 µM; in experiment [4] it was more than 250 µM.
As to `CN1CC[C@H](N)[C@@H](O[C@H]2O[C@H](CN)[C@@H](O)[C@H](O)[C@H]2N)C[C@@H]1CO`, the MIC in experiment [1] and in experiment [3] was more than 64 µg/mL throughout. Also, the IC50 in experiment [2] was 75 µM; in experiment [4], more than 250 µM.
